Results taken from ChEMBL document CHEMBL1134922, “Substituted 4-(2,2-diphenylethyl)pyridine-N-oxides as phosphodiesterase-4 inhibitors: SAR study directed toward the improvement of pharmacokinetic parameters” (Bioorg Med Chem Lett, 2002).
Values joined by “and” are separate entries in the source; they are usually repeats but may differ in a detail not shown here. Identical values can stand only once. Active and inactive are the calls of the source. No cut-off for these calls is given here.

Experiments:
[1] = organism: Homo sapiens; experiment: Inhibition of LPS-induced TNF-alpha formation in human whole blood.; type: functional, organism-based
[2] = target: 3',5'-cyclic-AMP phosphodiesterase 4A (Homo sapiens, UniProt P27815); experiment: Inhibition of human Phosphodiesterase 4A isoform using construct representing the common region of spliced variants expressed as GST-fusion proteins in Sf9 cells.
3',5'-cyclic-AMP phosphodiesterase 4A, sequence (P27815 whole entry, looked up, stated change not applied, the tested form may be a part, canonical isoform): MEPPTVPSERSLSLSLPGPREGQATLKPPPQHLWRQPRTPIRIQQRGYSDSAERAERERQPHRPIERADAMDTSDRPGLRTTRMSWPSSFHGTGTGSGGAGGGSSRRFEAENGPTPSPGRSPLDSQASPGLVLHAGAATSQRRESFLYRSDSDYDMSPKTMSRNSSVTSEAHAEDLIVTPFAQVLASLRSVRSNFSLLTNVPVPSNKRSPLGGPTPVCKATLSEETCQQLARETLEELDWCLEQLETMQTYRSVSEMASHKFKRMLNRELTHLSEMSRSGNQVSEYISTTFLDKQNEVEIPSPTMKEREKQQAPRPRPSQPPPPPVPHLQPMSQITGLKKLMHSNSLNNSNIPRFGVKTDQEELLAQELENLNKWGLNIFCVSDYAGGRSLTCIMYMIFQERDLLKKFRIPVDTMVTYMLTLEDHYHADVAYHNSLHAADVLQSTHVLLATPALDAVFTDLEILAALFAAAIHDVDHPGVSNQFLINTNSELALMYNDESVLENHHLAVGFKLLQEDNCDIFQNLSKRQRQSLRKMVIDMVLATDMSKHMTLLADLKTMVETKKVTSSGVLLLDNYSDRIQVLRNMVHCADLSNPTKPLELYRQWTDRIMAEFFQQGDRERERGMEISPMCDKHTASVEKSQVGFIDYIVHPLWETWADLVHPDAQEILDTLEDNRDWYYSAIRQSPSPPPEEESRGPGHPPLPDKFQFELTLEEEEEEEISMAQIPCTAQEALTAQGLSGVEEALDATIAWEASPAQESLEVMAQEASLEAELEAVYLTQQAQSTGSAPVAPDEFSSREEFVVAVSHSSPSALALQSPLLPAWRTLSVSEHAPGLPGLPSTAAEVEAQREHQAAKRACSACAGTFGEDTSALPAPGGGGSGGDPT

[3] = Half-life in Squirrel monkey; type: ADME; details: in vivo
[4] = Half-life in Dog; type: ADME, organism-based, Canis lupus familiaris; details: in vivo
[5] = Half-life in rat; type: ADME, organism-based; details: in vivo
[6] = tested on: Mustela putorius furo; experiment: Emetic effect in ferrets to maximum 30 mg/kg oral dose; type: functional, organism-based; design: dose 30 mg/kg
Procedure, shortened: (§1)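 Ferrets dosed orally at 30 mg/kg; emesis monitored, with plasma Cmax recorded.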

[7] = Cmax in ferrets after 30mg/kg oral dose; type: ADME, organism-based, Mustela putorius furo; design: dose 30 mg/kg, route oral; details: ferret, in vivo; procedure, shortened: as §1
[8] = tested on: Cavia porcellus; experiment: Inhibition of the ovalbumin-induced bronchoconstriction in conscious guinea pigs after 0.5 hr pretreatment with 1 mg/kg administered intraperitoneally; type: functional; details: route intraperitoneal
[9] = tested on: Cavia porcellus; experiment: Inhibition of the ovalbumin-induced bronchoconstriction in conscious guinea pigs after 4 hr pretreatment with 1 mg/kg administered intraperitoneally; type: functional; details: route intraperitoneal
[10] = tested on: Ovis aries; experiment: Inhibition of ascaris-induced bronchoconstriction in sheep after early treatment with 2 mg/kg intravenous dose; type: functional
Procedure, shortened: (§2)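 Sheep, ascaris-induced bronchoconstriction; 2 mg/kg given iv 2 h before challenge; percent inhibition of early and late responses.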

[11] = tested on: Ovis aries; experiment: Inhibition of ascaris-induced bronchoconstriction in sheep after late treatment with 2 mg/kg intravenous dose; type: functional; procedure, shortened: as §2
[12] = (§3) Inhibition of ascaris-induced bronchoconstriction in Anaesthetized squirrel monkey after treatment with 3 mg/kg peroral dose; type: functional; details: route oral
[13] = Bioavailability upon oral administration of compound; type: ADME, organism-based; details: rat, in vivo
Procedure, shortened: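 Rat, oral dosing at 3 mg/kg in 60% PEG200; bioavailability determined, with plasma level also sampled at 6 h.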

[14] = (§4) Inhibition of ascaris-induced bronchoconstriction in Anaesthetized squirrel monkey after treatment with 0.5 mg/kg peroral dose; type: functional; details: route oral
[15] = (§5) Inhibition of ascaris-induced bronchoconstriction in Anaesthetized squirrel monkey after treatment with 1 mg/kg peroral dose; type: functional; details: route oral
[16] = as §4; type: functional; details: route oral; remark: listed apart in the source
[17] = as §5; type: functional; details: route oral; remark: listed apart in the source
[18] = as §3; type: functional; details: route oral; remark: listed apart in the source
[19] = tested on: Ovis aries; experiment: Inhibition of ascaris-induced bronchoconstriction in sheep after late treatment with 2 mg/kg intravenous dose
[20] = tested on: Ovis aries; experiment: Inhibition of ascaris-induced bronchoconstriction in sheep after early treatment with 2 mg/kg intravenous dose

SMILES: Cc1cc(C(O)(C(F)(F)F)C(F)(F)F)ccc1C(Cc1cc[n+]([O-])cc1)c1ccc(OC(F)F)c(OC(F)F)c1 (stereo unspecified)
- IC50 ([1]; Homo sapiens, Blood): 7.8 µM
- IC50 [2]: 0.032 µM

SMILES: Cc1cc(C(Cc2cc[n+]([O-])cc2)c2ccc(OC(F)F)c(OC(F)F)c2)ccc1C(O)(C(F)(F)F)C(F)(F)F (stereo unspecified)
- IC50 ([1]; Homo sapiens, Blood): 1 µM
- IC50 [2]: 0.0044 µM

SMILES: CCc1c[n+]([O-])ccc1CC(c1ccc(C(O)(C(F)(F)F)C(F)(F)F)cc1)c1ccc(OC(F)F)c(OC(F)F)c1 (stereo unspecified)
- IC50 ([1]; Homo sapiens, Blood): 3.9 µM
- IC50 [2]: 0.027 µM

SMILES: Cc1cc(CC(c2ccc(C(O)(C(F)(F)F)C(F)(F)F)cc2)c2ccc(OC(F)F)c(OC(F)F)c2)cc[n+]1[O-] (stereo unspecified)
- IC50 ([1]; Homo sapiens, Blood): 0.3 µM
- IC50 [2]: 0.018 µM

SMILES: [O-][n+]1ccc(CC(c2ccc(C(O)(C(F)(F)F)C(F)(F)F)cc2)c2ccc(OC(F)F)c(OC(F)F)c2)c(CO)c1 (stereo unspecified)
- IC50 ([1]; Homo sapiens, Blood): 7.9 µM
- IC50 [2]: 0.038 µM

SMILES: [O-][n+]1ccc(CC(c2ccc(C(O)(C(F)(F)F)C(F)(F)F)cc2)c2ccc(OC(F)F)c(OC(F)F)c2)cc1 (stereo unspecified)
- half-life [3]: > 48 h
- half-life [4]: > 48 h
- half-life [5]: > 48 h
- Emesis [6]: inactive
- Cmax [7]: 14 µM
- Efficacy [8]: 0%
- Efficacy [9]: 58%
- IC50 ([1]; Homo sapiens, Blood): 0.7 µM
- IC50 [2]: 0.0042 µM
- Efficacy [10]: 85%
- Efficacy [11]: 95%
- Efficacy [12]: 96%

SMILES: Cc1c[n+]([O-])cc(C)c1CC(c1ccc(C(O)(C(F)(F)F)C(F)(F)F)cc1)c1ccc(OC(F)F)c(OC(F)F)c1 (stereo unspecified)
- IC50 ([1]; Homo sapiens, Blood): 5.8 µM
- IC50 [2]: 0.057 µM

SMILES: CC(O)c1c[n+]([O-])ccc1CC(c1ccc(C(O)(C(F)(F)F)C(F)(F)F)cc1)c1ccc(OC(F)F)c(OC(F)F)c1 (stereo unspecified)
- IC50 ([1]; Homo sapiens, Blood): 13 µM
- IC50 [2]: 0.042 µM

SMILES: CC(=O)c1c[n+]([O-])ccc1CC(c1ccc(C(O)(C(F)(F)F)C(F)(F)F)cc1)c1ccc(OC(F)F)c(OC(F)F)c1 (stereo unspecified)
- IC50 ([1]; Homo sapiens, Blood): 2.9 µM
- IC50 [2]: 0.0027 µM

SMILES: Cc1c[n+]([O-])ccc1CC(c1ccc(C(O)(C(F)(F)F)C(F)(F)F)cc1)c1ccc(OC(F)F)c(OC(F)F)c1 (racemic)
- IC50 [1]: 0.4 µM
- IC50 [2]: 0.0021 µM

SMILES: CC(c1cc[n+]([O-])cc1)C(c1ccc(C(O)(C(F)(F)F)C(F)(F)F)cc1)c1ccc(OC(F)F)c(OC(F)F)c1 (single isomer, unassigned; diastereomer 1)
- IC50 [1]: 23 µM
- IC50 [2]: 0.039 µM

SMILES: CC(c1cc[n+]([O-])cc1)C(c1ccc(C(O)(C(F)(F)F)C(F)(F)F)cc1)c1ccc(OC(F)F)c(OC(F)F)c1 (single isomer, unassigned; diastereomer 2)
- IC50 [1]: 7.8 µM
- IC50 [2]: 0.039 µM

SMILES: Cc1c[n+]([O-])ccc1CC(c1ccc(C(O)(C(F)(F)F)C(F)(F)F)cc1)c1ccc(OC(F)F)c(OC(F)F)c1 (single isomer, unassigned; enantiomer 2)
- IC50 [1]: 3.7 µM
- IC50 [2]: 0.023 µM

SMILES: Cc1c[n+]([O-])ccc1CC(c1ccc(C(O)(C(F)(F)F)C(F)(F)F)cc1)c1ccc(OC(F)F)c(OC(F)F)c1 (stereo in doubt) [listing 1 of 2 here]
- half-life [3]: 36 h
- half-life [4]: 19 h
- bioavailability [13]: 60%
- half-life [5]: 10 h
- Cmax [7]: 10 µM
- Efficacy [8]: 82%
- IC50 [1]: 0.3 µM
- IC50 [2]: 0.0013 µM and 0.0042 µM
- Efficacy [12]: 59%
- Efficacy [14]: 26%
- Efficacy [15]: 33%
- Efficacy [16]: 38%
- Efficacy [17]: 63%
- Efficacy [18]: 100%
- Efficacy [19]: 90%
- Efficacy [20]: 62%

SMILES: Cc1c[n+]([O-])ccc1CC(c1ccc(C(O)(C(F)(F)F)C(F)(F)F)cc1)c1ccc(OC(F)F)c(OC(F)F)c1 (stereo in doubt) [listing 2 of 2 here]
- Emesis [6]: inactive

SMILES: COc1ccc([C@H](Cc2ccncc2)c2ccccc2)cc1OC1CCCC1 [CDP840]
- IC50 ([1]; Homo sapiens, Blood): 15 µM
- IC50 [2]: 0.0042 µM

SMILES: COc1ccc([C@]2(C#N)CC[C@@H](C(=O)O)CC2)cc1OC1CCCC1 [CILOMILAST]
- IC50 ([1]; Homo sapiens, Blood): 18 µM
